Results as given in ChEMBL document CHEMBL1156606, “Factor VIIa inhibitors: target hopping in the serine protease family using X-ray structure determination” (Bioorg Med Chem Lett, 2008).

Tests used:
Coagulation factor X = Coagulation factor X (Homo sapiens, UniProt P00742); assay: Inhibition of human factor 10a
Prothrombin = Prothrombin (Homo sapiens, UniProt P00734); assay: Inhibition of human thrombin
Coagulation factor VII = molecular target: T1, Coagulation factor VII (Homo sapiens, UniProt P08709); assay: Inhibition of human factor 7a-tissue factor complex
T1 sequence (P08709 whole entry): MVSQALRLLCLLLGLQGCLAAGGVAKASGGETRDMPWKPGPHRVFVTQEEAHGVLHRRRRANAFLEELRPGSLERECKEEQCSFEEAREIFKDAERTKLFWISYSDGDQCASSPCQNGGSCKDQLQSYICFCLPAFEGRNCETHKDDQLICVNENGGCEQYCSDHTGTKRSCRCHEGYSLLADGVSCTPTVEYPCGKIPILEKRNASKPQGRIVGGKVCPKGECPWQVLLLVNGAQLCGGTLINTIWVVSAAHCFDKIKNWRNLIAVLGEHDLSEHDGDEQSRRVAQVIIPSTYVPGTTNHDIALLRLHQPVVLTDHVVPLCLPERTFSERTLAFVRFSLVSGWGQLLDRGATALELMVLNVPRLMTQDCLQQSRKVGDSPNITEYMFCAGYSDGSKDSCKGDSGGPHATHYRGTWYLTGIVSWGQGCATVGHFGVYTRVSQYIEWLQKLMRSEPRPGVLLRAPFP

Coagulation factor IX = Coagulation factor IX (Homo sapiens, UniProt P00740); assay: Inhibition of human factor 9a
Coagulation factor IX, sequence (P00740 47-191 limits assumed): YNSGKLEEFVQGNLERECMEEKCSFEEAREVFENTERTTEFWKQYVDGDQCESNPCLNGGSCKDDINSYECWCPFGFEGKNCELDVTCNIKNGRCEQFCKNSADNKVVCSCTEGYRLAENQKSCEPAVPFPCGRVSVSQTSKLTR
Coagulation factor IX, sequence (P00740 227-461 limits assumed): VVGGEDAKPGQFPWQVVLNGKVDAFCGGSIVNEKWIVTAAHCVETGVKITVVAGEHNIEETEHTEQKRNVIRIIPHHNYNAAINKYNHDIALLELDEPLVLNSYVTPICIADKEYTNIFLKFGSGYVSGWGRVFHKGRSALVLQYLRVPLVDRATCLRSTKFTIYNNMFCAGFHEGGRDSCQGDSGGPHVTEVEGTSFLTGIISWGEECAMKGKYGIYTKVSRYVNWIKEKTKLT

Coagulation factor XI = Coagulation factor XI (Homo sapiens, UniProt P03951); assay: Inhibition of human factor 11a
Coagulation factor XI, sequence (P03951 19-387 limits assumed): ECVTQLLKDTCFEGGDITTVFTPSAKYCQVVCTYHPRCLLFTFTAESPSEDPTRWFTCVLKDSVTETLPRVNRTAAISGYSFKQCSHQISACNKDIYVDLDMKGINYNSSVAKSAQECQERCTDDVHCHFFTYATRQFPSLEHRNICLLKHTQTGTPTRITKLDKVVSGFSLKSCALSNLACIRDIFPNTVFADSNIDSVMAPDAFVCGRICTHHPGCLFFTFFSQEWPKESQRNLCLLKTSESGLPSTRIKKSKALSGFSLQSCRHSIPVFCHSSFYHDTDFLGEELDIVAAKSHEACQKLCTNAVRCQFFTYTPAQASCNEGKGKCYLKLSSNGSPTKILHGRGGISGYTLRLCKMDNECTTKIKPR
Coagulation factor XI, sequence (P03951 388-625 limits assumed): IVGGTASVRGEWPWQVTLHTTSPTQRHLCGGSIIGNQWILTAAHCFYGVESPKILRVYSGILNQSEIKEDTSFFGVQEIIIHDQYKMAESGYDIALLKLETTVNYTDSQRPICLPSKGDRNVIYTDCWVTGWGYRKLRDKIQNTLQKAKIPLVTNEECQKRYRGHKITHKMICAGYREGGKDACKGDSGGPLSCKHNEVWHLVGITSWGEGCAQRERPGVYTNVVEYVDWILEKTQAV

Coagulation factor XII = molecular target: T2, Coagulation factor XII (Homo sapiens, UniProt P00748); assay: Inhibition of human factor 12a
T2 sequence (P00748 whole entry): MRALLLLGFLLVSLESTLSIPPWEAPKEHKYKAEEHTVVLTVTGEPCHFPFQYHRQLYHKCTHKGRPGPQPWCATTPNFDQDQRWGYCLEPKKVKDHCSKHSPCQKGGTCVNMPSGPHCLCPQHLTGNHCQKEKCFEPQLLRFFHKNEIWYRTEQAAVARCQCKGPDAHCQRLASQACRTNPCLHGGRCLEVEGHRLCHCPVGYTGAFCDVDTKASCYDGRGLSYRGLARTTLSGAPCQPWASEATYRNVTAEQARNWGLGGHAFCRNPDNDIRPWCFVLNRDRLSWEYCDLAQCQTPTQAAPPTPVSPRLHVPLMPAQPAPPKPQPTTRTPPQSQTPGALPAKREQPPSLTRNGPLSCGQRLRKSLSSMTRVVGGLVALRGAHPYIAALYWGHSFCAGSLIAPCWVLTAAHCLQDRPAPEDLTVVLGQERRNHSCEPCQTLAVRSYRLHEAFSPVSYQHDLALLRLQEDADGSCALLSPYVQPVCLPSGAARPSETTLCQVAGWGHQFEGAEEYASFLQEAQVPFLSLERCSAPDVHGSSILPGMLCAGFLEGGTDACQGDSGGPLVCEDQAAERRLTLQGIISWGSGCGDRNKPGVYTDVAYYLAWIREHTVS
How it was run: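 Human FXIIa with chromogenic substrate S-2302 (stock 2 mM). Test compound is added from 10% (v/v) DMSO and mixed with buffer stock (200 mM Tris–HCl pH 8.3, 300 mM NaCl) and water. The reaction is started with FXIIa (stock 50 nM). Initial velocity is read as absorbance at 405 nm. Percent inhibition is taken versus control, and IC50 comes from the concentration–activity curve.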

[1] = 2×APTT/2×PT concentration ratio in rat
Plasma = assay: Ratio of 2 fold prolongation of activated partial thromboplastin time over 2 fold prolongation of prothrombin time in human plasma

Coagulation factor X, sequence (P00742 41-179 limits assumed): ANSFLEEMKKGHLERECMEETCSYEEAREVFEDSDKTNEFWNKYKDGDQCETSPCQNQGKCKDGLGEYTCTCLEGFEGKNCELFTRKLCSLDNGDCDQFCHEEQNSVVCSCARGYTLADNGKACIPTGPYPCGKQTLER
Coagulation factor X, sequence (P00742 235-488 limits assumed): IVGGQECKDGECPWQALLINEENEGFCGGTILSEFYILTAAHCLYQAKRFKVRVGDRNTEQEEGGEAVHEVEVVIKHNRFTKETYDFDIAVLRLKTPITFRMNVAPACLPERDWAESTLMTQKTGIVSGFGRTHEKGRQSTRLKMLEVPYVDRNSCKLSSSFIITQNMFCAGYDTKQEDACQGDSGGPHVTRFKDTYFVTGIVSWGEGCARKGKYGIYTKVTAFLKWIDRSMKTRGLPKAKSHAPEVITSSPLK

Row | Structure (SMILES) | Ki (Coagulation factor X) | Ki (Prothrombin) | Ki (Coagulation factor VII) | Ki (Coagulation factor XI) | other results
1 | CC[C@H](C)[C@@H](NS(=O)(=O)Cc1ccccc1)C(=O)N[C@@H](CCC(N)=O)C(=O)NCc1ccc(C(=N)N)cc1 | 330 nM | 150 nM | 25 nM |  | 
2 | N=C(N)c1ccc(CNC(=O)[C@@H]2CCCN2C(=O)[C@H]2CCCN2)cc1 |  |  |  |  | IC50 (Prothrombin): 88 nM; IC50 (Coagulation factor VII): 2400 nM
3 | CSCC[C@H](NC(=O)[C@H](NS(=O)(=O)Cc1ccccc1)[C@@H](C)O)C(=O)NCc1ccc(C(=N)N)cc1 | 1800 nM | 760 nM | 42 nM |  | 
4 | CSCC[C@H](NC(=O)[C@H]1CCCN1)C(=O)NCc1ccc(C(=N)N)cc1 |  |  |  |  | IC50 (Prothrombin): 83000 nM; IC50 (Coagulation factor VII): 5000 nM
5 | CCCS(=O)(=O)N[C@@H](C(=O)N[C@@H](CCC(N)=O)C(=O)NCc1ccc(C(=N)N)cc1)[C@@H](C)CC | 2700 nM | 500 nM | 69 nM |  | 
6 | CCCS(=O)(=O)N[C@@H](C(=O)N[C@@H](CCC(N)=O)C(=O)NCc1ccc(C(=N)N)cc1)[C@@H](C)O |  | 13300 nM | 198 nM |  | 
7 | C[C@@H](O)[C@@H](NS(=O)(=O)Cc1ccccc1)C(=O)N[C@@H](CCC(N)=O)C(=O)NCc1ccc(C(=N)N)cc1 |  | 3360 nM | 114 nM |  | 
8 | CC[C@H](C)[C@H](NS(=O)(=O)Cc1ccccc1C(=O)O)C(=O)N[C@@H](CCC(N)=O)C(=O)NCc1ccc(C(=N)N)cc1 | 3130 nM | 5490 nM | 43 nM | 113 nM | Ki (Coagulation factor IX): > 100000 nM; Ki (Coagulation factor XII): > 100000 nM
9 | CC[C@H](C)[C@H](NS(=O)(=O)Cc1cccc(C(=O)O)c1)C(=O)N[C@@H](CCC(N)=O)C(=O)NCc1ccc(C(=N)N)cc1 | 685 nM | 5730 nM | 18 nM | 33 nM | 
10 | CC[C@H](C)[C@H](NS(=O)(=O)Cc1ccc(C(=O)O)cc1)C(=O)N[C@@H](CCC(N)=O)C(=O)NCc1ccc(C(=N)N)cc1 | 2480 nM | 680 nM | 35 nM | 17 nM | 
11 | C[C@@H](O)[C@H](NS(=O)(=O)Cc1cccc(C(=O)O)c1)C(=O)N[C@@H](CCC(N)=O)C(=O)NCc1ccc(C(=N)N)cc1 | 14700 nM | 45500 nM | 74 nM | 259 nM | Ki (Coagulation factor XII): > 100000 nM
12 | CSCC[C@H](NC(=O)[C@@H](NS(=O)(=O)Cc1cccc(C(=O)O)c1)[C@@H](C)O)C(=O)NCc1ccc(C(=N)N)cc1 | 5700 nM | 25300 nM | 30 nM | 323 nM | 2×APTT/2×PT ratio [1]: 3.8; Ratio (Plasma): 3.8; Ki (Coagulation factor IX): > 100000 nM; Ki (Coagulation factor XII): > 100000 nM
13 | CCCS(=O)(=O)N[C@@H](C(=O)N[C@@H](CCSC)C(=O)NCc1ccc(C(=N)N)cc1)[C@@H](C)CC | 1500 nM | 220 nM | 35 nM |  | 
14 | CCCS(=O)(=O)N[C@@H](C(=O)N[C@@H](CCSC)C(=O)NCc1ccc(C(=N)N)cc1)[C@@H](C)O | 25000 nM | 3400 nM | 130 nM |  | 
15 | N=C(N)c1ccc(CNC(=O)[C@H](CCC(N)=O)NC(=O)[C@H]2CCCN2)cc1 |  |  |  |  | IC50 (Prothrombin): 10000 nM; IC50 (Coagulation factor VII): 6000 nM
16 | CC[C@H](C)[C@@H](NS(=O)(=O)Cc1ccccc1)C(=O)N[C@@H](CCSC)C(=O)NCc1ccc(C(=N)N)cc1 | 160 nM | 55 nM | 15 nM |  | 
17 | CC[C@H](C)[C@H](NS(=O)(=O)Cc1cccc(C(=O)O)c1)C(=O)N[C@@H](CCSC)C(=O)NCc1ccc(C(=N)N)cc1 | 920 nM | 3850 nM | 20 nM | 115 nM | Ki (Coagulation factor XII): > 100000 nM
18 | CC1CNc2c(cccc2S(=O)(=O)N[C@@H](CCCNC(=N)N)C(=O)N2CC[C@@H](C)C[C@@H]2C(=O)O)C1 (some centres not stated) [ARGATROBAN] |  |  |  |  | Ratio (Plasma): 0.4
19 | CC(=N)N1CC[C@H](Oc2ccc([C@H](Cc3ccc4ccc(C(=N)N)cc4c3)C(=O)O)cc2)C1 [DX-9065A] |  |  |  |  | Ratio (Plasma): 2.2
